Active and inactive are the calls of the source. No cut-off for these calls is given here.
Legend:
[1] = target: T1, UDP-3-O-acyl-N-acetylglucosamine deacetylase (Escherichia coli K-12) (UniProt P0A725); experiment: Inhibition of Escherichia coli LpxC at 4 nM
T1 sequence (whole entry): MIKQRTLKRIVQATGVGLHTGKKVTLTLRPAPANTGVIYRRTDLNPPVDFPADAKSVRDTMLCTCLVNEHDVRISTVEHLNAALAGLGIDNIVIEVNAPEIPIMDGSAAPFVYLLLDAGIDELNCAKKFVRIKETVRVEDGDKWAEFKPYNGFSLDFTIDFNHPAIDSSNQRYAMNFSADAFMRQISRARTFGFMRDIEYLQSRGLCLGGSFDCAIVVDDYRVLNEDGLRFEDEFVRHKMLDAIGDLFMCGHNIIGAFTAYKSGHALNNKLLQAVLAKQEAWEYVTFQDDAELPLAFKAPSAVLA

[2] = target: T2, UDP-3-O-acyl-N-acetylglucosamine deacetylase (Aquifex aeolicus (strain VF5)) (UniProt O67648); experiment: Inhibition of Aquifex aeolicus LpxC
T2 sequence (whole entry): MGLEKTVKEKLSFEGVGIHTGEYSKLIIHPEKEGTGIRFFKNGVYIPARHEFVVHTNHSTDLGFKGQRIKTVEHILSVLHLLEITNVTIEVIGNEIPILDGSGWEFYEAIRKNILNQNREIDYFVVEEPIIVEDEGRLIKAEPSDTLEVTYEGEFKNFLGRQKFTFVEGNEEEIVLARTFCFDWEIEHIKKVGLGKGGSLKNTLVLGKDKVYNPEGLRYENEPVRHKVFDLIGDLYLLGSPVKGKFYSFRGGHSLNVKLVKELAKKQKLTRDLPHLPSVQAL

Rhizobium leguminosarum [3] = experiment: Activity of Rhizobium leguminosarum LpxC
Method in brief: (§1)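 Wild-type and site-directed mutant LpxC (E. coli, R. leguminosarum) expressed and purified, then assayed by a previously described method. Substrate was UDP-3-O-(R-3-hydroxymyristoyl)-N-acetylglucosamine, varied for Michaelis–Menten analysis. KM and kcat came from data sets pooling multiple independent experiments.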

Rhizobium leguminosarum [4] = experiment: Inhibition of Rhizobium leguminosarum LpxC at 0.5 uM
Rhizobium leguminosarum [5] = experiment: Ratio of Kcat to Km of Rhizobium leguminosarum LpxC; method in brief: as §1

inhibition [1]: > 75%
Activity [2]: Active
Km (Rhizobium leguminosarum [3]): 4.8 µM
kcat (Rhizobium leguminosarum [3]): 1.7 s⁻¹
inhibition (Rhizobium leguminosarum [4]): 50%
kcat/Km (Rhizobium leguminosarum [5]): 3.5 10^6/M/s
SMILES: C[C@@H](O)[C@H](NC(=O)c1ccc(C#Cc2ccc(CN3CCOCC3)cc2)cc1)C(=O)NO

Reference: ChEMBL document CHEMBL1147081, “Structure of the deacetylase LpxC bound to the antibiotic CHIR-090: Time-dependent inhibition and specificity in ligand binding” (Proc Natl Acad Sci U S A, 2007)
